Results: ChEMBL document CHEMBL3232842, “Synthesis and pharmacological evaluation of novel limonin derivatives as anti-inflammatory and analgesic agents with high water solubility” (Bioorg Med Chem Lett, 2014)
The source made the active and inactive calls. The rule behind the calls is not given here.

What was measured:
[1] = Dissociation constant, pKa of the compound; assay type: physicochemical
[2] = Partition coefficient, log D of the compound at pH 7.4; assay type: physicochemical; details: octanol/water
[3] = Intrinsic aqueous solubility of the compound; assay type: physicochemical; details: read-out: Intrinsic_solubility
Outline: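 Determined on a Gemini Profiler by potentiometric titration (Avdeef–Bucher method), which also gave pKa; logD at pH 7.4.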

[4] = tested on: Mus musculus; test: Analgesic activity in mouse assessed as inhibition of acetic acid-induced writhing at 70 mg/kg, ig administered 1 hr before acetic acid challenge measured after 15 mins; assay type: functional; details: po, route intragastric
Outline: (§1)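 Mice dosed by gavage with compound suspended in 0.5% CMC-Na; the model group got vehicle only. 1 h later, 0.7% acetic acid in saline was injected i.p. at 0.1 ml/10 g body weight. Writhes were counted 15 min after the stimulus. Results are mean ± SEM, n = 8.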

[5] = tested on: Mus musculus; test: Analgesic activity in mouse assessed as increase in tail-curl latency time at 100 mg/kg, ig measured after 60 mins by tail-immersion test; assay type: functional, organism-based; design: dose 100 mg/kg
Outline: (§2)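 Mice dosed by gavage with 100 mg/kg suspended in 0.5% CMC-Na. Tail-curl latency in the tail-immersion test was recorded before dosing and at 30, 60, 90 and 120 min afterward. Results are given as mean ± SEM (n = 8), with one-way ANOVA against control.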

[6] = tested on: Mus musculus; test: Antiinflammatory activity in mouse assessed as xylene-induced ear swollen extent at 100 mg/kg, ig administered 90 mins prior to xylene challenge measured after 30 mins (reference value: 132.8 +/-16.3%); assay type: functional; details: route intragastric
Outline: (§3)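 Mice were given compound by gavage as a suspension in 0.5% CMC-Na; the vehicle group got 0.5% CMC-Na. 90 min later, 25 µl xylene was applied to both surfaces of the right ear, with the left ear as control. Mice were killed 30 min later. 8 mm punches were taken from both ears and weighed, and swelling was expressed relative to the left ear weight. Results are mean ± SEM, n = 8.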

[7] = tested on: Mus musculus; test: Antiinflammatory activity in mouse assessed as inhibition of xylene-induced ear swelling at 100 mg/kg, ig administered 90 mins prior to xylene challenge measured after 30 mins; assay type: functional; details: po, route intragastric; outline: as §3
[8] = tested on: Mus musculus; test: Analgesic activity in mouse assessed as increase in tail-curl latency time at 100 mg/kg, ig measured after 30 to 90 mins by tail-immersion test; assay type: functional, organism-based; design: dose 100 mg/kg; outline: as §2
[9] = tested on: Mus musculus; test: Analgesic activity in mouse assessed as inhibition of acetic acid-induced writhing at 200 mg/kg, ig administered 1 hr before acetic acid challenge measured after 15 mins; assay type: functional; details: po, route intragastric; outline: as §1
[10] = Equilibrium solubility of the compound by classical saturation shake flask method; assay type: physicochemical
Outline: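 Equilibrium solubility measured by the classical saturation shake-flask method.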

[11] = tested on: Mus musculus; test: Analgesic activity in mouse assessed as increase in tail-curl latency time at 100 mg/kg, ig measured after 30 to 120 mins by tail-immersion test; assay type: functional, organism-based; design: dose 100 mg/kg; outline: as §2
[12] = species on record: Mus musculus; test: animal or person; details: Ear, po, read-out: INH
[13] = tested on: Mus musculus; test: Analgesic activity in mouse assessed as increase in tail-curl latency time at 100 mg/kg, ig measured after 90 mins by tail-immersion test; assay type: functional, organism-based; design: dose 100 mg/kg; outline: as §2

Compound	pKa [1]	logD [2]	solubility [3] [µg/mL]	inhibition in vivo at 70 mg/kg [4] [%]	Activity [5]	Ear swelling extent [6] [%]	inhibition in vivo at 100 mg/kg [7] [%]	Activity [8]	inhibition in vivo at 200 mg/kg [9] [%]	solubility thermodynamic [10] [µg/mL]	Activity [11]	inhibition in vivo at 150 mg/kg [12] [%]	Activity [13]
CCN(CC)CCO/N=C1/C[C@H]2C(C)(C)O[C@H]3CC(=O)OC[C@]32[C@H]2CC[C@]3(C)C(=CC(=O)O[C@H]3c3ccoc3)[C@]12C.Cl	9.49	0.57	1900	33.2	Active	108.2	18.4	–	–	–	–	–	–
CC1(C)O[C@H]2CC(=O)OC[C@]23[C@H]2CC[C@@]4(C)[C@H](c5ccoc5)OC(=O)[C@H]5O[C@]54[C@]2(C)/C(=N\OCCN2CCOCC2)C[C@@H]13.Cl	6.11	2.45	4500	58	–	62.4	53	Active	–	–	–	–	–
CC1(C)O[C@H]2CC(=O)OC[C@]23[C@H]2CC[C@]4(C)C(=CC(=O)O[C@H]4c4ccoc4)[C@]2(C)/C(=N\OCCN2CCCCC2)C[C@@H]13.Cl	8.52	0.81	19800	44.3	Active	99.1	25.4	–	–	–	–	–	–
CN(C)CCCO/N=C1/C[C@H]2C(C)(C)O[C@H]3CC(=O)OC[C@]32[C@H]2CC[C@@]3(C)[C@H](c4ccoc4)OC(=O)[C@H]4O[C@]43[C@]12C.Cl	9.28	0.37	9600	64.1	–	71.6	46.1	Active	–	–	–	–	–
CC1(C)O[C@H]2CC(=O)OC[C@]23[C@H]2CC[C@@]4(C)[C@H](c5ccoc5)OC(=O)[C@H]5O[C@]54[C@]2(C)/C(=N\OCCN2CCCCC2)C[C@@H]13.Cl	8.87	0.44	25300	70.5	Active	60.1	54.8	Active	–	–	–	–	–
CC1(C)O[C@H]2CC(=O)OC[C@]23[C@H]2CC[C@]4(C)C(=CC(=O)O[C@H]4c4ccoc4)[C@]2(C)/C(=N\OCCN2CCOCC2)C[C@@H]13.Cl	6.84	2.52	2100	50	Active	96.1	27.6	–	–	–	–	–	–
CC(=O)Oc1ccccc1C(=O)O [ASPIRIN]	–	–	–	–	–	–	–	–	71.8	–	–	–	–
CC1(C)O[C@H]2CC(=O)OC[C@@]23[C@H]1CC(=O)[C@@]1(C)C2=CC(=O)O[C@H](c4ccoc4)[C@]2(C)CC[C@@H]13 [DESOXYLIMONIN]	–	–	–	24.6	–	111.7	15.9	–	–	< 5	inactive	–	–
CC1(C)O[C@H]2CC(=O)OC[C@]23[C@H]2CC[C@@]4(C)[C@H](c5ccoc5)OC(=O)[C@H]5O[C@]54[C@]2(C)C(=O)C[C@@H]13 [LIMONIN]	–	–	–	45.9	–	89.3	32.7	–	–	< 5	–	–	–
CN(C)CCO/N=C1/C[C@H]2C(C)(C)O[C@H]3CC(=O)OC[C@]32[C@H]2CC[C@@]3(C)[C@H](c4ccoc4)OC(=O)[C@H]4O[C@]43[C@]12C.Cl	8.78	0.59	17800	68.6	–	72.4	45.5	Active	–	–	–	–	–
CN(C)CCO/N=C1/C[C@H]2C(C)(C)O[C@H]3CC(=O)OC[C@]32[C@H]2CC[C@]3(C)C(=CC(=O)O[C@H]3c3ccoc3)[C@]12C.Cl	8.88	0.32	28900	30	Active	100.2	24.6	–	–	–	–	–	–
COc1ccc2cc([C@H](C)C(=O)O)ccc2c1 [NAPROXEN]	–	–	–	–	–	–	–	–	–	–	–	36.6	–
CN(C)CCCO/N=C1/C[C@H]2C(C)(C)O[C@H]3CC(=O)OC[C@]32[C@H]2CC[C@]3(C)C(=CC(=O)O[C@H]3c3ccoc3)[C@]12C.Cl	9.39	0.19	9400	60.7	Active	97.8	26.4	–	–	–	–	–	–
CCN(CC)CCO/N=C1/C[C@H]2C(C)(C)O[C@H]3CC(=O)OC[C@]32[C@H]2CC[C@@]3(C)[C@H](c4ccoc4)OC(=O)[C@H]4O[C@]43[C@]12C.Cl	9.17	0.26	14500	80	–	32.6	75.5	Active	–	–	–	–	Active
